Experimental data published in ChEMBL document CHEMBL1926663, “Identification of new aminoacid amides containing the imidazo[2,1-b]benzothiazol-2-ylphenyl moiety as inhibitors of tumorigenesis by oncogenic Met signaling” (Eur J Med Chem, 2012).
Calls of active or inactive are those of the source. No cut-off for these calls is given here.

How the values were obtained:
[1] = Chemical stability in DMSO; format: physicochemical
[2] = Chemical stability in methanol; format: physicochemical
[3] = Chemical stability in solid state; format: physicochemical
[4] = Chemical stability in chloroform; format: physicochemical
MDCK [5] = experiment: Cytotoxicity against HGF-stimulated […] MDCK cells at 50 to 100 fold higher biologically active concentration; format: cell-based
MDCK [6] = experiment: Cytotoxicity against HGF-stimulated […] MDCK cells at biologically active concentration; format: cell-based
HepG2 [7] = experiment: Cytotoxicity against serum-starved human HepG2 cells assessed as reduction of cell survival after 48 hrs by Cell Titer-Glo luminescent assay; format: functional, cell-based
BT-474 [8] = experiment: Cytotoxicity against serum-starved human BT474 cells assessed as reduction of cell survival at 10 to 30 uM after 48 hrs by Cell Titer-Glo luminescent assay; format: functional, cell-based
Outline: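 Cells were held in serum-free medium for 24 h, then exposed to compound for 48 h. Viability was read by CellTiter-Glo luminescence, and data come from three independent experiments run in duplicate. BT474 was routinely maintained in RPMI with 4 mM L-glutamine, 10% FBS and penicillin/streptomycin at 37 °C under 5% CO2.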

GTL 16 [9] = experiment: Cytotoxicity against serum-starved human GTL16 cells assessed as reduction of cell survival after 48 hrs by Cell Titer-Glo luminescent assay; format: functional, cell-based
MCF7 [10] = experiment: Cytotoxicity against serum-starved human MCF7 cells over-expressing ErbB2 cells assessed as reduction of cell survival at 10 to 30 uM after 48 hrs by Cell Titer-Glo luminescent assay; format: functional, cell-based
[11] = molecular target: Hepatocyte growth factor receptor (Homo sapiens) (UniProt P08581); experiment: Inhibition of Met-mediated scattering in HGF-stimulated […] MDCK cells pre-incubated overnight prior to HGF stimulation for 24 hrs measured after 24 to 48 hrs; format: cell-based
BT-474 [12] = experiment: Cytotoxicity against serum-starved human BT474 cells at 2 uM after 48 hrs by Cell Titer-Glo luminescent assay; format: functional, cell-based
MCF7 [13] = experiment: Cytotoxicity against serum-starved human MCF7 cells over-expressing ErbB2 cells at 2 uM after 48 hrs by Cell Titer-Glo luminescent assay; format: functional, cell-based
GTL 16 [14] = experiment: Cytotoxicity against serum-starved human GTL16 cells at 2 uM after 48 hrs by Cell Titer-Glo luminescent assay; format: functional, cell-based
HepG2 [15] = experiment: Cytotoxicity against serum-starved human HepG2 cells at 2 uM after 48 hrs by Cell Titer-Glo luminescent assay; format: functional, cell-based
[16] = Cytotoxicity against cortical neurons assessed as reduction in cell viability at 100 uM after 24 hrs by Cell Titer-Glo luminescent assay; settings: cortical neurone
Outline: (§1)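 Primary embryonic cortical neuron and hepatocyte cultures exposed to compound for 24 h; viability read by Cell Titer Glo luminescence; quadruplicate.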

Mus musculus = experiment: Toxicity in human GTL16 cells xenografted nude mouse assessed as reduction of body weight at 10 to 30 mg/kg, ip administered for every 2 days for 21 days; format: organism-based; set-up: dose 10-30 mg/kg, route intraperitoneal; settings: in vivo
[17] = molecular target: Macrophage-stimulating protein receptor (Homo sapiens) (UniProt Q04912); experiment: Inhibition of TEL-fused RON-mediated mouse BA/F3 cell proliferation at 1 uM after 48 hrs by cell titre blue based spectrophotometry; settings: BaF3
Outline: (§2)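 Ba/F3 cells expressing active kinase forms, or IL3-dependent; 2×10^4 cells/well; 1/2 serial dilutions from 0 to 10 µM (text also gives 0.1–40 µM); 48 h at 37 °C; Cell Titer Blue; absorbance at 490 nm with cell-free blank for background; proliferation as % of untreated cells; triplicate.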

[18] = Antitumor activity against human GTL16 cells xenografted in nude mouse assessed as reduction tumor weight at 10 mg/kg, ip administered for every 2 days for 21 days (reference value: 865.4 348.9 mg); format: functional, GTL 16; settings: route intraperitoneal
[19] = molecular target: Hepatocyte growth factor receptor (Homo sapiens) (UniProt P08581); settings: 10 uM
[20] = molecular target: Epidermal growth factor receptor (Homo sapiens) (UniProt P00533); experiment: Inhibition of ErbB1 phosphorylation in human BT474 cells at 1 to 10 uM pretreated overnight prior to HGF stimulation by Western blot analysis; format: cell-based; settings: BT-474
Outline: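 BT-474 cells starved, pretreated overnight with compound at 1, 3, 10 µM, then HGF 20 ng/ml; total extracts immunoblotted for phospho-ErbBs; ERK as loading control.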

[21] = molecular target: Hepatocyte growth factor receptor (Homo sapiens) (UniProt P08581); settings: HepG2, 10 uM
[22] = Antitumor activity against human GTL16 cells xenografted in nude mouse assessed as reduction tumor weight at 10 to 30 mg/kg, ip administered for every 2 days for 21 days; format: functional, GTL 16; set-up: scale not given: the % may be the effect or the level left; settings: dose mg/kg 10-30; route intraperitoneal
Hepatocyte = experiment: Cytotoxicity against hepatocytes assessed as reduction in cell viability at 100 uM after 24 hrs by Cell Titer-Glo luminescent assay; format: cell-based; outline: as §1
[23] = Antitumor activity against human GTL16 cells xenografted in nude mouse assessed as reduction tumor weight at 30 mg/kg, ip administered for every 2 days for 21 days (reference value: 865.4 348.9 mg); format: functional, GTL 16; settings: route intraperitoneal
[24] = molecular target: Hepatocyte growth factor receptor (Homo sapiens) (UniProt P08581); settings: 1 uM
BaF3 = experiment: Antiproliferative activity against IL3-stimulated mouse BA/F3 cells at 1 uM after 48 hrs by cell titre blue based spectrophotometry; format: functional; outline: as §2
[25] = molecular target: Hepatocyte growth factor receptor (Homo sapiens) (UniProt P08581); settings: BaF3; 1 uM
MCF7 [26] = experiment: Cytotoxicity against serum-starved human MCF7 cells over-expressing ErbB2 cells at 10 uM after 48 hrs by Cell Titer-Glo luminescent assay; format: functional, cell-based
BT-474 [27] = experiment: Cytotoxicity against serum-starved human BT474 cells at 10 uM after 48 hrs by Cell Titer-Glo luminescent assay; format: functional, cell-based
[28] = molecular target: Hepatocyte growth factor receptor (Homo sapiens) (UniProt P08581); experiment: Inhibition of Met-mediated scattering in HGF-stimulated […] MDCK cells at 10 uM pre-incubated overnight prior to HGF stimulation for 24 hrs measured after 24 to 48 hrs; format: cell-based
Outline: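 MDCK cells in DMEM with 2% FBS, 1000 cells/well, settled overnight; compounds 0.1–100 µM overnight at 37 °C, then HGF 20 ng/ml for 24 h; further 24–48 h; PBS wash, 4% PFA fix; scattered cells counted in 30 colonies; IC50 = 50% inhibition of scattering.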

SMILES | Stability [1] | Stability [2] | Stability [3] | Stability [4] | Activity (MDCK [5]) | Activity (MDCK [6]) | also measured
O=C(Cc1cc(F)cc(F)c1)NCCC(=O)Nc1ccc(-c2cn3c4c(sc3n2)CN(Cc2ccccc2)CC4)cc1 | Stable | Stable | Stable | Stable | – | – | –
Cc1cc(C)cc(CC(=O)N[C@@H](Cc2ccccc2)C(=O)Nc2ccc(-c3cn4c5c(sc4n3)CN(Cc3ccccc3)CC5)cc2)c1 | Stable | Stable | Stable | Stable | – | – | –
O=C(Cc1cc(C(F)(F)F)cc(C(F)(F)F)c1)N[C@H](Cc1ccccc1)C(=O)Nc1ccc(-c2cn3c(n2)sc2ccccc23)cc1 | Stable | Stable | Stable | Stable | Toxic | Non-toxic | Activity (HepG2 [7]): Dose-dependent effect; Activity (BT-474 [8]): inactive; Activity (GTL 16 [9]): Dose-dependent effect; Activity (MCF7 [10]): inactive
O=C(Cc1cc(C(F)(F)F)cc(C(F)(F)F)c1)N[C@@H](Cc1ccccc1)C(=O)Nc1ccc(-c2cn3c(n2)sc2cc(Br)ccc23)cc1 | Stable | Stable | Stable | Stable | Toxic | Non-toxic | –
O=C(Cc1cc(F)cc(F)c1)NCCC(=O)Nc1ccc(-c2cn3c4c(sc3n2)CCN(Cc2ccccc2)C4)cc1 | Stable | Stable | Stable | Stable | – | – | –
Cc1[nH]c(/C=C2\C(=O)Nc3ccc(S(=O)(=O)N(C)c4cccc(Cl)c4)cc32)c(C)c1C(=O)N1CCN(C)CC1 | – | – | – | – | – | – | Activity (BT-474 [12]): inactive; Activity (MCF7 [13]): inactive; Activity (GTL 16 [14]): Active; Activity (HepG2 [15]): Active
C[C@H](NC(=O)Cc1cc(F)cc(F)c1)C(=O)Nc1ccc(-c2cn3c4c(sc3n2)CCN(Cc2ccccc2)C4)cc1 | Stable | Stable | Stable | Stable | – | – | –
O=C(Cc1cc(C(F)(F)F)cc(C(F)(F)F)c1)N[C@@H](Cc1ccccc1)C(=O)Nc1ccc(-c2cn3c(n2)sc2ccccc23)cc1 | Stable | Stable | Stable | Stable | Toxic | Non-toxic | Activity [16]: 12%; Activity (Mus musculus): Non-toxic; inhibition [17]: Active; Activity (HepG2 [7]): Dose-dependent effect; Activity [18]: 268.8 mg; inhibition [19]: 53%; Activity (BT-474 [8]): inactive; Activity (GTL 16 [9]): Dose-dependent effect; inhibition [20]: inactive; inhibition [21]: 30%; Activity [22]: 70%; Activity (Hepatocyte): 28%; Activity [23]: 234.8 mg; inhibition [24]: 21%; Activity (MCF7 [10]): inactive; Activity (BaF3): Active; inhibition [25]: Active
COc1cc2ncnc(Nc3ccc(F)c(Cl)c3)c2cc1OCCCN1CCOCC1 | – | – | – | – | – | – | Activity (MCF7 [26]): Active; Activity (BT-474 [27]): Active
Cc1cc(C)cc(CC(=O)N[C@H](Cc2ccccc2)C(=O)Nc2ccc(-c3cn4c5c(sc4n3)CN(Cc3ccccc3)CC5)cc2)c1 | Stable | Stable | Stable | Stable | – | – | –
O=C(Cc1cc(F)cc(F)c1)N[C@@H](CS)C(=O)Nc1ccc(-c2cn3c4c(sc3n2)CN(Cc2ccccc2)CC4)cc1 | Stable | Stable | Stable | Stable | – | – | –
C[C@@H](NC(=O)Cc1cc(F)cc(F)c1)C(=O)Nc1ccc(-c2cn3c4c(sc3n2)CCN(Cc2ccccc2)C4)cc1 | Stable | Stable | Stable | Stable | – | – | –

More lines, main results first:

Stability [1] | Stability [2] | Stability [3] | Stability [4] | SMILES | Activity (MDCK [5]) | Activity (MDCK [6]) | also measured
Stable | Stable | Stable | Stable | Cc1cc(C)cc(CC(=O)N[C@@H](Cc2ccccc2)C(=O)Nc2ccc(-c3cn4c(n3)sc3ccccc34)cc2)c1 | Toxic | Non-toxic | Activity (HepG2 [7]): Dose-dependent effect; Activity (BT-474 [8]): inactive; Activity (GTL 16 [9]): Dose-dependent effect; Activity (MCF7 [10]): inactive
Stable | Stable | Stable | Stable | O=C(Cc1cc(F)cc(F)c1)N[C@@H](Cc1ccccc1)C(=O)Nc1ccc(-c2cn3c(n2)sc2ccccc23)cc1 | Toxic | Non-toxic | Activity (HepG2 [7]): Dose-dependent effect; Activity (BT-474 [8]): inactive; Activity (GTL 16 [9]): Dose-dependent effect; Activity (MCF7 [10]): inactive
Stable | Stable | Stable | Stable | Cc1cc(C)cc(CC(=O)NCC(=O)Nc2ccc(-c3cn4c(n3)sc3ccccc34)cc2)c1 | – | – | inhibition [11]: inactive
Stable | Stable | Stable | Stable | Cc1cc(C)cc(CC(=O)N[C@H](Cc2ccccc2)C(=O)Nc2ccc(-c3cn4c(n3)sc3ccccc34)cc2)c1 | Toxic | Non-toxic | –
Stable | Stable | Stable | Stable | Cc1ccc(C[C@H](NC(=O)Cc2cc(C)cc(C)c2)C(=O)Nc2ccc(-c3cn4c(n3)sc3ccccc34)cc2)cc1 | – | – | –
Stable | Stable | Stable | Stable | Cc1cc(C)cc(CC(=O)N[C@@H](Cc2ccccc2)C(=O)Nc2ccc(-c3cn4c5c(sc4n3)CCCC5)cc2)c1 | – | – | –
Stable | Stable | Stable | Stable | Cc1ccc(CC(=O)N[C@@H](Cc2ccccc2)C(=O)Nc2ccc(-c3cn4c(n3)sc3ccccc34)cc2)cc1 | Toxic | Non-toxic | inhibition [28]: 30%
Stable | Stable | Stable | Stable | Cc1cc(C)cc(CC(=O)N[C@@H](Cc2ccc(O)cc2)C(=O)Nc2ccc(-c3cn4c(n3)sc3ccccc34)cc2)c1 | – | – | –
Stable | Stable | Stable | Stable | Cc1ccc(C[C@H](NC(=O)Cc2cc(C(F)(F)F)cc(C(F)(F)F)c2)C(=O)Nc2ccc(-c3cn4c(n3)sc3ccccc34)cc2)cc1 | – | – | –
